# Assay outcomes deposited in PubChem BioAssay by several laboratories.
# Wee1 stabilizer: blocks degradation of human Wee1 kinase. AID 1321. P30291. reporter increase, % at 5 µM. HeLa Luc-Wee1K328M stability, luciferase luminescence; 100% = proteasome inhibitor MG132 effect. actives 1.2% (n = 220,000);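 active = activation above the mean of all tested compounds plus 3 SD, set per screening run, cut at about 8.8% in these data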;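 note: cells exposed to compound for 20 h before luminescence read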
# Runt-SMMHC FRET: inhibitors of human RUNX1 Runt domain binding to CBFb-SMMHC | Q01196+Q13951 | Cerulean-Runt/Venus-CBFb-SMMHC FRET ratio 530/480, 1 h | inhibition, % at 20 µM | actives 0.74% (n = 220,000) | AID 1434;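 active = mean inhibition across duplicate retests at 20 µM reaching about 50%, limit read from the data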;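 note: inhibitors lower the FRET ratio by blocking Runt binding to CBFb-SMMHC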
# Target sequence (Q01196 whole entry, looked up, the tested form may be a part): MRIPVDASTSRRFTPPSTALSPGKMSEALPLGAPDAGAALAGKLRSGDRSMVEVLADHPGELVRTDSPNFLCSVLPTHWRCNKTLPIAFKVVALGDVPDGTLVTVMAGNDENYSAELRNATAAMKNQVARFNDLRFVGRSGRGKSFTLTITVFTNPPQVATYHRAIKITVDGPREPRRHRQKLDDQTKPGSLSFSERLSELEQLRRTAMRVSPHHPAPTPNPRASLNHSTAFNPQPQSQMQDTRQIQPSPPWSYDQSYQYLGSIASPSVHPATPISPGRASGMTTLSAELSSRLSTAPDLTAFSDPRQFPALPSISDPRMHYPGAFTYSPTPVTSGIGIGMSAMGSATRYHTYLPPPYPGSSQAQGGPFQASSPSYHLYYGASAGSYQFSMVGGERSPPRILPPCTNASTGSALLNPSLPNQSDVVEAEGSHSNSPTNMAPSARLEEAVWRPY
# Target sequence (Q13951 whole entry, looked up, the tested form may be a part): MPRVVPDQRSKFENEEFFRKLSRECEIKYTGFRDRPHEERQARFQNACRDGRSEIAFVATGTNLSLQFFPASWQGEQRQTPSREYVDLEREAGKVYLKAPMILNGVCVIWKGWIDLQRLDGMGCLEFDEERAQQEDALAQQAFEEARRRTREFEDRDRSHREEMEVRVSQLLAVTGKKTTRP
# AI-2 QS mod: modulates the Vibrio harveyi AI-2 quorum sensing system | actives 0.4% (n = 300,000) | Vibrio harveyi JMH597 AI-2 luminescence/OD600 ratio, 9 h; hits give low values; strain lacks LuxN and CqsS sensors; 0 = neutral-control median | activity change, % at 7.5 µM | AID 2094; in the data active = activity change below about -75%, passing the limit was not always enough; inconclusive = no clear call, values can overlap the other calls;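 note: luminescence divided by OD600 gain over 9 h not by final OD600 alone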
# Runt-CBFb FRET: Runt domain-CBFb interaction inhibition; Q01196+Q13951; Cerulean-Runt/Venus-CBFb FRET ratio 530/480, 1 h; inhibition, % at 20 µM; actives 0.46% (n = 220,000); AID 1496;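 active = inhibition over about 50% at 20 µM in the single-dose screen, limit read from the data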
#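 Reagent – Venus-CBFb binding partner, 100 nM · Assay system – Cerulean-tagged RUNX1 Runt domain (FRET donor) fusion protein · Input – 100 nM per protein · Incubation – two 1 h room-temperature incubations shielded from light · Measured by – FRET fluorescence · Medium – Tris buffer pH 7.5 with salts and BSA · Benchmarks – unlabeled CBFb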
# proKLK7 act: activators of human kallikrein-7 zymogen. P49862. purified proKLK7, EDANS-DABCYL substrate fluorescence; 100% is mature enzyme control, 0% vehicle. activation, % at 7 µM. actives 0.9% (n = 370,000). AID 652039;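 active = activation above the mean of all tested compounds plus 3 SD, computed per campaign excluding outliers beyond control limits, cut at about 13% in these data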
# RanGTP-Impb inh: disruptors of Ran-importin-beta complex formation – biochemical, FRET, CFP-Ran, YFP-importin-beta, homogeneous, primary screen; actives 1.1% (n = 300,000); cell-free CFP-Ran/YFP-importin-beta FRET ratio; AID 2216; inhibition, % (no concentration beside the values);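 active = more than half of the replicate wells show a fall in the fluorescence ratio signal beyond about 16%, limit read from the data, passing the limit was not always enough; inconclusive = exactly half of the replicate wells pass the set limit; inactive = fewer than half of replicates pass the limit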
# proKLK7 act conf: proKLK7 activation, confirmation; AID 686949; activation, % at 7 µM; actives 68% (n = 3,200); purified proKLK7, EDANS-DABCYL substrate fluorescence; scaled: vehicle 0, mature enzyme 100; shares compounds with proKLK7 act;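 active = activation, as change over the incubation, above the mean of all tested compounds plus 3 SD, cut at about 13% in these data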
# EDANS interfere: fluorescence interference counter-screen for KLK7 activators; EDANS-DABCYL substrate fluorescence interference, no enzyme, 4 h; solvent 0%, active enzyme control 100%; activation, % at 7 µM; AID 686952; actives 80% (n = 3,200); shares compounds with proKLK7 act;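 active = activation above the all-compound mean plus 3 SD, ignoring values outside control-based bounds, cut at about 4.8% in these data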;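 note: value is the 4 h activation minus the activation read at time zero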
# K7 EDANS ctr: counter-screen for kallikrein-7 activators: EDANS-DABCYL interference, dose response; shares compounds with proKLK7 act; EDANS-DABCYL peptide fluorescence interference, no enzyme; EC50, µM; actives 20% (n = 250);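 active = compounds that raise the fluorescence signal in this interference counterscreen, with EC50 at or below 10 µM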;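 note: intact quenched peptide substrate alone read at 355 nm excitation and 520 nm emission; signal is fluorescence gain from T0 to T4 after four hours at room temperature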
# Hits are given with their value; - = inactive; ? = inconclusive; . = not tested or not shown. Only some compounds are listed: those with a hit (about 2.9% of all), similar ones and a draw of the others.
SMILES,Wee1 stabilizer,Runt-SMMHC FRET,AI-2 QS mod,Runt-CBFb FRET,proKLK7 act,RanGTP-Impb inh,proKLK7 act conf,EDANS interfere,others
CCOC(=O)C(=NC(C)CC)NNc1ccc(Br)cc1 (configuration not stated),-,-,-,-,16,-,24,26,
COC(=O)C1=C(C)N(C)C(C)=C(C(=O)OC)C1c1ccsc1,-,-,-,-,-,-,.,.,
COC(=O)[C@]12C[C@H](CC(=O)N3CCSCC3)C(=O)N(CCC3=CCCCC3)C1=C[C@H](C(C)(C)C)O[C@@H]2C,.,.,.,.,-,.,.,.,
COCCNC(=O)C1(C)CCCN(C(=O)c2ccc(F)c(Cl)c2)C1 (configuration not stated),.,.,.,.,-,.,.,.,
COc1cc2c(cc1OC)-c1cc(OCCN3CCOCC3)nc(=O)n1CC2,-,-,-,-,77,?,69,64,
Cc1ccc(-n2nc3c(c2NC(=O)c2ccc(S(=O)(=O)N4CCOCC4)cc2)CSC3)c(C)c1,-,-,.,-,.,.,.,.,
CN(C)c1ccc(-c2nc3cc(N)ccc3o2)cc1,.,.,-,.,23,-,-,24,
CCCS(=O)(=O)NC(=O)C1(C)CCN(C(=O)c2cc(F)cc(F)c2)C1 (configuration not stated),.,.,.,.,-,.,.,.,
O=C(COc1ccc([N+](=O)[O-])cc1)Nc1ccc2c(c1)OCO2,-,-,-,-,-,-,.,.,
COc1cc2[nH]c(Cl)c([N+](=O)[O-])c2cc1OC,-,-,-,-,58,19,-,5.9,
Cn1c(=O)c2nc(NCc3ccccc3)cnc2n(C)c1=O,-,-,-,-,15,75,30,40,
COc1ccc(CNCc2ccncc2)c(OC)c1,.,.,-,.,-,-,.,.,
N#Cc1cc(F)cc(OCCCN2CCC(C(O)(c3ccccc3)c3ccccc3)CC2)c1,.,.,.,.,-,.,.,.,
CCN1CCN(CCCNC(=O)c2cc3c(=O)[nH]c4ccccc4c3s2)CC1,-,-,-,-,-,-,.,.,
Cc1c2c(n3c(nc4ccccc43)c1C#N)N(CCCN(C)C)CC2,-,91,-,100,63,-,-,7.4,
CC(=O)OCC1CCCC2=C(C)C(=O)CCC21COC(C)=O (configuration not stated),-,-,-,-,-,-,.,.,
O=C1c2ccccc2NC(c2ccccc2)N1CCCN1CCOCC1 (configuration not stated),-,-,-,-,14.7,-,-,10.4,
Cc1c(C(=O)N/N=C/c2cccs2)nc2ccccn12,-,-,-,-,-,-,.,.,
O=C(O)c1cc(-c2cc(C(=O)O)c3ccccc3n2)nc2ccccc12,.,.,-,.,.,-,.,.,
CC(C)CCN=Cc1c(O)n(-c2ccccc2)c(=O)c2ccccc12,-,-,-,-,-,-,.,.,
O=Cc1ccc(-c2cccs2)s1,.,.,.,.,47.0,.,58.1,67.3,
CC(C)COC(=O)N(C)C[C@H]1OCc2cn(nn2)CCCC(=O)N([C@H](C)CO)C[C@@H]1C,.,.,.,.,-,.,.,.,
COc1ccc2cc(C3CC=C(CO)CN3S(=O)(=O)c3ccccc3[N+](=O)[O-])n(C(=O)OC(C)(C)C)c2c1 (configuration not stated),.,.,.,.,-,.,.,.,
C1=C(c2ccccc2)Nc2ncnn2C1c1ccccc1 (configuration not stated),.,.,-,.,-,-,.,.,
CCN(CC)C(=O)c1cn(-c2cccc(OC)c2)c(=O)c2ccccc12,.,.,-,.,-,-,.,.,
SMILES,Wee1 stabilizer,Runt-SMMHC FRET,AI-2 QS mod,Runt-CBFb FRET,proKLK7 act,RanGTP-Impb inh,proKLK7 act conf,EDANS interfere,others
CCOc1cc2c(C#N)c(N3CCOCC3)nc(N)c2c(N)n1,.,-,-,-,16,-,69,66,
CCN(CC(=O)NCc1ccc(F)cc1)C(=O)COc1ccccc1[N+](=O)[O-],.,.,.,.,31,.,-,-,
O=C1NC(c2ccc(O)cc2)Nc2ccccc21 (configuration not stated),.,.,-,.,29,-,25,27,
COc1ccc(CC2=CC(=O)c3ccccc3C2=O)cc1,.,.,-,.,-,-,.,.,
O=S1(=O)N[C@H](Cc2ccccc2)COc2cc(N3CCCC3)ccc21,.,.,.,.,-,.,.,.,
COc1ccc(Cl)cc1NC(=O)CCN1C(=O)C2C3CCC(C3)C2C1=O (configuration not stated),.,.,-,.,-,-,.,.,
Fc1cccc(NCCc2c[nH]c3ccccc23)n1,.,.,-,.,-,-,.,.,
COC(=O)c1c(N)n(-c2ccc(NC(C)=O)cc2)c2nc3ccccc3nc12,-,74,-,-,24,-,76,73,
Cc1nn(-c2ccccc2)c2nc(N)c(C(N)=O)cc12,.,.,-,.,14,-,15,17,
C[n+]1ccc(/C=C/c2c[nH]c3ccc(F)cc23)cc1,.,.,-,.,15,-,-,14,
COc1ccc2c(C(=O)NCCCCO)c(-c3ccc(S(C)(=O)=O)cc3)sc2c1,.,.,.,.,49,.,65,82,
OCCN1CN=C(Nc2nc3ccccc3s2)NC1,-,-,-,-,-,-,.,.,
CCNc1nc(N)c(C(=C(C#N)C#N)c2ccccc2)s1,-,-,-,-,33,?,139,139,
O=C(NCCO)c1cccc2c1-c1ccccc1C2=O,-,-,-,-,-,-,.,.,
Clc1ccccc1Cc1noc(CN2CCCCC2CCc2ccccn2)n1 (configuration not stated),-,-,-,-,-,-,.,.,
O=c1oc2cc(O)ccc2cc1-c1nc2ccccc2o1,.,.,.,.,108,.,61,73,
Cc1c2c(n3c(nc4ccccc43)c1C#N)N(CCN(C)C)CC2,-,91,-,-,114,-,-,-,
CNc1cncc(-c2ccc(F)cc2F)n1,.,.,.,.,14,.,20,50,
COc1cccc(C(=O)Nc2ccc(C(F)(F)F)n(C)c2=O)c1,-,-,-,-,-,-,.,.,
FC(F)(F)c1nc2nc(Cl)c(Cl)nc2n1CCCN1CCOCC1,.,.,.,.,24.6,.,-,-,
COc1ccc2c(c1)c1ncn(CCN3CCCCC3)c(=O)c1n2C,-,-,-,-,17,-,-,-,
CCOC(=O)c1cc2c(=O)n3ccccc3nc2n(CCCOC)c1=NC(=O)C(C)(C)C,-,-,-,56,22,-,15,15,
CCC(N=c1cc(-c2ccc(OC)c(OC)c2)oc2ccc(C)cc12)C(=O)O (configuration not stated),-,-,-,-,19,-,29,26,
